Results from ChEMBL document CHEMBL1124387, “Cardiotonic agents. 9. Synthesis and biological evaluation of a series of (E)-4,5-dihydro-6-[2-[4-(1H-imidazol-1-yl)phenyl]ethenyl]-3 (2H)-pyridazinones: a novel class of compounds with positive inotropic, antithrombotic, and vasodilatory activities for the treatment of congestive heart failure” (J Med Chem, 1989).

Experiments:
[1] = tested on: Canis familiaris; experiment: Hemodynamic activity in anesthetized dog as percent change from baseline (2271 mmHg/s) in left ventricular myocardial activity at 0.1 mg/kg administered intravenously; assay type: functional, Canis lupus familiaris, Heart left ventricle; details: route intravenous
[2] = tested on: Canis familiaris; experiment: Cardiovascular activity in presence of beta-adrenoceptor blockade in dogs as percent change in heart rate from base line (136 bpm) at 0.01 mg/kg; assay type: functional, Canis lupus familiaris
[3] = tested on: Canis familiaris; experiment: Cardiovascular activity in presence of beta-adrenoceptor blockade in dogs as percent change in left ventricular myocardial contractility from base line (1869 mmHg/s) at 0.01 mg/kg dose given 15 min after nadolol; assay type: functional, Canis lupus familiaris, Heart left ventricle
[4] = tested on: Canis familiaris; experiment: Cardiovascular activity in presence of beta-adrenoceptor blockade in dogs as percent change in forelimb vascular resistance from base line (5.23 mmHg/mL/min) at 0.01 mg/kg given 15 min after nadolol; assay type: functional, Canis lupus familiaris
[5] = tested on: Canis familiaris; experiment: Hemodynamic activity in anesthetized dog as percent change in blood pressure from baseline (123 mmHg) at 0.01 mg/kg administered intravenously; assay type: functional, Canis lupus familiaris; details: route intravenous
Procedure, shortened: (§1)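 Acutely instrumented anesthetized dogs (n = 6), 30-min control period. Compound in 0.9% saline, or dilute HCl diluted with saline, at 0.1 mL/kg iv over 1 min. At least four ascending half-log doses, 10 min apart, one compound per animal. Recorded: LV dP/dtmax, heart rate, aortic pressure and forelimb resistance. Values are maximum response from control average ± SEM.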

[6] = tested on: Canis familiaris; experiment: Hemodynamic activity in anesthetized dog as percent change in blood pressure from baseline (123 mmHg) at 0.1 mg/kg administered intravenously; assay type: functional, Canis lupus familiaris; details: route intravenous; procedure, shortened: as §1
[7] = tested on: Canis familiaris; experiment: Hemodynamic activity in anesthetized dog as percent change in heart rate from baseline (152 bpm) at 0.001 mg/kg administered intravenously; assay type: functional, Canis lupus familiaris; details: route intravenous; procedure, shortened: as §1
[8] = tested on: Canis familiaris; experiment: Hemodynamic activity in anesthetized dog as percent change in heart rate from baseline (152 bpm) at 0.003 mg/kg administered intravenously; assay type: functional, Canis lupus familiaris; details: route intravenous; procedure, shortened: as §1
[9] = tested on: Canis familiaris; experiment: Hemodynamic activity in anesthetized dog as percent change in fore limb resistance from baseline (2.77 mmHg/mL/min) at 0.001 mg/kg administered intravenously; assay type: functional, Canis lupus familiaris; details: route intravenous; procedure, shortened: as §1
[10] = tested on: Canis familiaris; experiment: Hemodynamic activity in anesthetized dog as percent change in fore limb resistance from baseline (2.77 mmHg/mL/min) at 0.3 mg/kg administered intravenously; assay type: functional, Canis lupus familiaris; details: route intravenous; procedure, shortened: as §1
[11] = tested on: Canis familiaris; experiment: Weight of thrombus after 60 min of 10 ug/kg/min; assay type: functional, Canis lupus familiaris
Procedure, shortened: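 Anesthetized adult dogs were given sodium pentobarbital (32 mg/kg iv), intubated and artificially respired, then allowed 30 min to stabilize after surgery. Circumflex coronary thrombosis was induced by delivering 50 μA through an intraluminal silver-coated copper electrode, which denuded the endothelium. Continuous drug or saline infusion began 15 min before current onset and ran throughout, with one treatment per animal. After 60 min of stimulation the thrombus was dissected and weighed.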

[12] = species on record: Homo sapiens; experiment: In vitro inhibition of collagen stimulated platelet aggregation in human whole blood; assay type: functional
Procedure, shortened: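 Human whole blood from aspirin/NSAID-free fasted donors, read by impedance aggregometry 5 min after adding ADP or collagen. Aggregation expressed as % of control (2-6 replicates), plotted against log drug concentration; IC50 obtained by extrapolation.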

[13] = tested on: Canis familiaris; experiment: Cardiovascular activity in presence of beta-adrenoceptor blockade in dogs as percent change in forelimb vascular resistance from base line (4.71 mmHg/mL/min) at 0.01 mg/kg before nadolol administration

CC1CC(=O)NN=C1/C=C/c1ccc(-n2ccnc2)cc1.Cl (stereo not drawn)
Change [1]: 134% | Change [2]: 18% | Change [3]: 25% | Change [4]: -13% | Change [5]: -13% | Change [6]: -35% | Change [7]: 0.2% | Change [8]: 5% | Change [9]: 0.3% | Change [10]: -54% | Thrombus weight [11]: 10 mg | IC50 [12]: 1.5 nM | Change [13]: -19%
